Rows were chosen to be rich in hits. Some 2.6% of all compounds tested hit in one or more screens of this group.
SIAE inh – inhibitors of human sialic acid acetylesterase SIAE; Q9HAT2; SIAE FP-Rh probe binding, fluorescence polarization; inhibition, % at 9.66 µM; actives 0.69% (n = 370,000); AID 1053197;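 active = inhibition above a cutoff: mean of compounds within the control limits plus 3 SD of those, cut at about 17% in these data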;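 also: 0% = plate median of compound wells and 100% = probe without SIAE protein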
mABHD4 FP – inhibitors of mouse ABHD4 | purified mABHD4, FP-Rh probe fluorescence polarization | inhibition, % at 8.92 µM | actives 0.54% (n = 370,000) | Q8VD66;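 active = inhibition exceeding the mean over every tested compound plus 3 SD, cut at about 30% in these data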;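 also: 0% = plate median of compound wells and 100% = S159A mutant with DMSO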
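Test system: mABHD4 protein; Read-out basis: % inhibition; Incubation: 45 min + 60 min at 25 °C; Repeats: single replicate; Technique: fluorescence polarization with parallel and perpendicular emission, 525/598 nm; Compound: 8.92 µM, single dose; Benchmarks: full inhibition S159A mutant plus DMSO, zero as sample-well median.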
HTRA1 inh – HTRA1 (human) protease inhibition; Q92743; recombinant HTRA1, FP-rhodamine activity-based probe, fluorescence polarization; inhibition, % at 5.96 µM; actives 0.5% (n = 340,000); AID 504803; in the data active = inhibition above about 36%;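 also: 0% = enzyme with DMSO and 100% = wells lacking enzyme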
PRMT1 inh – PRMT1 (human) inhibition, primary screen | Q99873 | actives 1.3% (n = 370,000) | inhibition, % at 2.79 µM | recombinant PRMT1, activity-based probe fluorescence polarization;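 active = inhibition above about 21% made by adding two undisclosed values, limit read from the data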
Target sequence (Q99873 whole entry, looked up): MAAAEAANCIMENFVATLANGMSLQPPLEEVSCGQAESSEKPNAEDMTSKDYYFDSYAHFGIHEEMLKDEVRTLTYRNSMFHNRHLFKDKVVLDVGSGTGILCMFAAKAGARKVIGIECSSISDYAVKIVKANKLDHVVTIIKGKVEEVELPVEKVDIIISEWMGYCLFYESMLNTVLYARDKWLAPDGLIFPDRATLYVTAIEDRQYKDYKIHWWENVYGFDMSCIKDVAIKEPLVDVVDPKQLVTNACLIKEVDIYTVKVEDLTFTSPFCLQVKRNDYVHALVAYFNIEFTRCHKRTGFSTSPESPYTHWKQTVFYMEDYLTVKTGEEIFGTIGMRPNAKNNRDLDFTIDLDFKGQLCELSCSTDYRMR
TCR CD3 inh – human TCR-CD3 binding inhibition; actives 0.37% (n = 360,000); AID 651800; inhibition, % at 9.4 µM; TAMRA-labeled TCR probe fluorescence, biochemical; in the data active = inhibition above about 19%;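 also: recombinant mutant TCR 2C K166C tagged with TAMRA read by polarization; 0% = receptor in buffer alone and 100% = receptor with positive control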
PRMT1 confirm – PRMT1 (human) inhibition, FP confirmation; shares compounds with PRMT1 inh; recombinant His-PRMT1, activity-based probe fluorescence polarization; inhibition, % at 2.79 µM; actives 42% (n = 3,300);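 active = mean inhibition across replicates above the hit cutoff derived for the earlier primary screen, cut at about 22% in these data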
An asterisk follows results filed as active; · = no result given.

SMILES	SIAE inh	mABHD4 FP	HTRA1 inh	PRMT1 inh	TCR CD3 inh	PRMT1 confirm
N#Cc1c(C(F)(F)F)cc(-c2ccco2)nc1SCc1ccccn1	-3.9	8.7	-36.1	34.7*	-9.1	-6.7
CN(c1ccccc1)S(=O)(=O)c1ccc(NC(=O)c2nc(S(C)(=O)=O)ncc2Cl)cc1	-5.7	-10.3	-28.6	40.0*	0.8	48.5*
CC(=O)Nc1sc2c(c1-c1nc3ccccc3s1)CNC2	-0.8	10.2	·	26.5*	·	15.2
Cc1ccc(C2CC2c2n[nH]c(=S)n2-c2cccc(C)c2)cc1 (stereo unspecified)	4.7	-13.8	-7.6	25.8*	-4.4	17.1
Cc1ccc(-c2nc3cnccn3c2Nc2ccc3c(c2)OCCO3)o1	5.5	0.8	11.2	26.6*	-4.1	1.9
CCOC(=O)C1(C)CCN1C(=O)c1cc(-c2ccc(Cl)cc2)oc1C (stereo unspecified)	6.6	-1.3	·	0.7	7.2	·
O=C(OCCN1C(=O)c2cccc3c(N4CCOCC4)ccc(c23)C1=O)c1ccc(Cl)cc1	9.2	2.2	0.3	28.5*	7.5	0.9
CCCCCCNC(=O)c1cc(-c2ccco2)nc2ccccc12	-5.6	-2.8	-13.1	42.2*	-4.0	19.4
CCn1c2ccc(C)cc2c2nnc(SCCN3CCOCC3)nc21	-2.0	5.8	5.0	2.0	3.0	·
O=C(SCC(O)C(O)CS)c1cccs1 (stereo unspecified)	2.2	-4.1	-5.7	65.0*	7.3	54.2*
CCCCC(=O)OCC(=O)C1(O)Cc2c(O)c3c(c(O)c2C(OC2CC(NC(=O)C(F)(F)F)C(O)C(C)O2)C1)C(=O)c1c(OC)cccc1C3=O (stereo unspecified)	11.8	-2.2	26.8	24.8*	-7.4	15.1
O=[N+]([O-])c1cccc(NN=Nc2ccccc2)c1	2.9	7.1	4.1	3.8	-6.0	·
O=C(COc1ccccc1)Nc1ccc(S(=O)(=O)Nc2ccccn2)cc1	5.9	-8.7	0.1	31.5*	-1.5	12.8
CCN(CC)C(=O)c1sc2nc(-c3cccs3)cc(-c3cccs3)c2c1N	-15.1	-0.9	-29.1	56.8*	5.2	12.7
C=CCCC1CN(Cc2ccc(OC)cc2)S(=O)(=O)c2c(cccc2Sc2ccc(OC)c(OC)c2)O1 (stereo unspecified)	0.8	-10.3	·	-2.1	-0.1	·
Cc1ccc(-c2cc(-c3nnc(SCC(=O)NC4CCCCC4)n3N)[nH]n2)cc1	-5.4	-2.1	·	0.8	·	·
CCOC(=O)C1=C(C)N=c2sc(=Cc3ccc(OCC(=O)O)cc3)c(=O)n2C1c1ccc(Cl)cc1 (stereo unspecified)	-31.6	-66.4	·	41.6*	-1.0	13.2
COc1cc2c(cc1OC)CC(C(=O)NCc1ccccc1)NC2 (stereo unspecified)	2.9	-4.7	4.7	0.6	6.7	·
CCc1ccccc1N1CSC2=C(C#N)C(c3cc(OC)c(OC)cc3OC)CC(=O)N2C1 (stereo unspecified)	9.7	7.9	0.8	62.1*	-5.0	79.4*
CNCCNC[C@H](Cc1cccc2ccccc12)NCCc1ccccc1	3.7	5.8	5.5	-2.0	7.0	·
O=C(C(=O)N1CCN(C(=O)c2cccs2)CC1)c1cccc(C(F)(F)F)c1	1.9	-3.8	·	0.2	-0.1	·
COc1ccc(CCC2=NCCN2C(CC(C)C)c2nc3ccccc3[nH]2)cc1 (stereo unspecified)	-5.5	1.7	·	3.7	5.8	·
O=c1ccc2ccccc2c2ccccc12	-7.8	3.3	·	5.0	3.7	·
C=CCOc1c(Br)cc(CNc2ccc3[nH]c(=O)[nH]c3c2)cc1OCC	7.3	11.6	0.8	30.1*	4.0	14.7
Oc1cc(O)c(CN2CCOCC2)cc1CN1CCOCC1	5.8	-0.5	-0.1	28.6*	3.2	0.3
SMILES	SIAE inh	mABHD4 FP	HTRA1 inh	PRMT1 inh	TCR CD3 inh	PRMT1 confirm
Cc1cccn2c(=O)c3cc(C#N)c(=NC(=O)c4ccncc4)n(CCCOC(C)C)c3nc12	-1.1	0.8	-0.1	25.8*	-4.3	2.4
Cc1cccc2cc3c(N)c(C(=O)N4CCOCC4)sc3nc12	-3.8	-7.4	-13.3	36.2*	4.2	12.0
COC(=O)c1ccccc1NC(=O)c1onc(C)c1Cl	-5.2	-2.8	2.7	1.9	0.4	·
CCC(NC(=O)CNC(=O)c1ccc2c(c1)OCO2)c1ccc(Br)cc1 (stereo unspecified)	3.9	-1.4	-4.6	-2.7	3.2	·
NC(=O)c1ccc(SCC(=O)OCC(=O)NCc2ccco2)c([N+](=O)[O-])c1	0.1	7.7	-2.1	26.1*	-1.9	1.5
C#CCN(C[C@H]1[C@H](OC(=O)NCCCCCC)[C@H](OC(=O)NCCCCCC)CN(C(=O)OC(C)C)N1C(=O)OC(C)C)S(=O)(=O)c1ccc(C)cc1	-8.2	-6.6	·	1.5	-2.3	·
Cc1ccc(N2C(=O)CS(=O)C(c3ccccc3)C2=O)cc1C (stereo unspecified)	0.2	3.2	-15.5	90.4*	5.9	89.9*
CC(=O)Nc1ccc(SCC(=O)c2cc(C)n(C)c2C)cc1	6.0	8.2	2.0	36.1*	-0.2	15.7
Cc1ccc(C2CC2c2n[nH]c(=S)n2-c2ccc(Cl)cc2)cc1 (stereo unspecified)	6.2	-2.6	-3.3	26.7*	4.2	11.0
Nc1sccc1C(=O)NCc1ccccc1	-12.9	-22.1	·	33.7*	-12.3	16.2
N#Cc1c(SCc2c(Cl)cccc2Cl)nc(N)[nH]c1=S	3.2	-12.0	-15.2	42.6*	-1.8	10.9
CCOC(=O)c1sc2cc([N+](=O)[O-])cc(SCCO)c2c1N	-0.7	6.0	6.5	0.1	-1.7	·
O=C(Nc1cccc(C(F)(F)F)c1)c1cc[n+]([O-])cc1	2.1	2.6	9.6	0.8	-5.1	·
COc1ccc(Cc2c(C3CCCCC3)nc3ccc(C)cn23)c(C)c1	-0.2	10.7	·	1.9	-6.0	·
Cc1ccc(S(=O)(=O)/N=C2\C=C(NS(=O)(=O)c3ccccc3)C(=O)c3ccccc32)cc1	-6.3	26.5	-2.2	-1.4	-0.8	·
CC(C(=O)NC1C(=O)N2C(C(=O)O)=C(CSc3nnnn3C)CSC12)n1cc(Br)cn1 (stereo unspecified)	8.1	-0.2	-0.5	19.8	2.1	·
COc1ccc(-c2csc(Nc3ccc(S(=O)(=O)Nc4cc(OC)nc(OC)n4)cc3)n2)cc1	13.2	26.9	1.7	-2.2	7.5	·
O=C(Nc1ccc(S(=O)(=O)N2CCCCC2)cc1)c1ccc(Cl)nc1	1.8	-5.6	-7.0	2.3	-2.9	·
CC(C)NC(=O)COc1coc(CN2CCN(C(=O)c3ccco3)CC2)cc1=O	5.1	8.7	-4.1	3.4	-6.5	·
COc1cccc(NC(=O)c2sc3nc(N4CCOCC4)c4c(c3c2N)CCCC4)c1	6.5	2.9	-32.0	32.5*	0.4	8.1
CCOc1ccccc1NC1=C(Cl)C(=O)N(c2ccc(OC)cc2)C1=O	-1.9	-0.4	-10.5	8.2	4.5	·

Screening data as filed in PubChem BioAssay.
